Measurements taken from paper PMC6490184 (ACS infectious diseases, 2019).
Entries after “also recorded” stand apart in the source; their conditions may differ. Structures can show the parent of a compound that is named as a salt. Where two headings read alike, the source gives them in different places.

How the values were obtained:
[1] = test system: E. coli expressing tetracycline destructase enzymes; experiment: Checkerboard whole cell inhibition assay; assay type: cell-based; settings: co-administered with tetracycline antibiotics
[2] = Non-enzymatic stability on storage and in solution; assay type: physicochemical; settings: extended solution times (overnight), LCMS
[3] = test system: tetracycline destructase enzymes Tet(50), Tet(X), and Tet(X)_3; assay type: biochemical
In short: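 Enzymes expressed from pET28b(+) in E. coli BL21-Star (DE3) and Ni-NTA purified. Reactions in 100 mM TAPS pH 8.5 held 504 μM NADPH, 5.04 mM MgCl2, 25.3 μM tetracycline substrate, 0.4 μM enzyme and graded inhibitor, in triplicate. Absorbance at 380 or 400 nm was followed for 4 min. Initial velocities were plotted against log[inhibitor] and fitted by nonlinear regression for IC50. Controls: no-enzyme, no-inhibitor, no-substrate.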

Tet(X) [4] = molecular target: T1, Tet(X) (Bacteroides thetaiotaomicron, UniProt Q93L51); experiment: In vitro inhibition of Tet; assay type: biochemical
Tet(50) [5] = molecular target: T2, Tet(50) (Unknown prokaryotic organism, UniProt A0A059WYP6); experiment: In vitro inhibition of Tet; assay type: biochemical; settings: degradation of tetracycline antibiotics by soil-derived Tet(50)
In short: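 Ni-NTA-purified enzyme, dialysed into 50 mM K2HPO4 pH 8.0, 150 mM NaCl, 1 mM DTT. A380 or A400 followed continuously for 4 min. No-enzyme control was set to 1 × 10^15 inhibitor, no-inhibitor control to 1 × 10^−15. No-substrate controls were also run.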

Tet(50) [6] = molecular target: T2, Tet(50); experiment: Exposure of aDem to Tet; assay type: biochemical; settings: Tet(50) with NADPH, no tetracycline, LCMS
Tet(X) [7] = molecular target: T1, Tet(X); experiment: Tet; assay type: biochemical; settings: decrease in 440 nm absorption band and extracted mass (LCMS)
[8] = test system: E. coli expressing Tet(X); experiment: Whole cell resistance of E. coli expressing Tet; assay type: cell-based
[9] = apparent IC50, Tet(X)-mediated degradation of tigecycline

Structure (SMILES)	whole cell inhibition / rescue of tetracycline activity [1]	non-enzymatic degradation in solution [2]	in vitro destructase inhibitory activity [3]	IC50 (Tet(X) [4]; [9]) [µM]	also measured
Cc1c2c(c(O)c3c(O)ccc(I)c13)C(=O)[C@]1(O)C(=O)C(C(N)=O)=C(O)[C@@H](N(C)C)[C@@H]1C2.Cl [7-I-aTc, (4S,4aS,12aS)-4-(dimethylamino)-3,10,11,12a-tetrahydroxy-7-iodo-6-methyl-1,12-dioxo-1,4,4a,5,12,12a-hexahydrotetracene-2-carboxamide hydrochloride]	limited activity; also recorded: no inhibitory activity	non-enzymatic degradation of 7-I-aTc in solution was observed; also recorded: some non-enzymatic degradation	potent in vitro destructase inhibitory activity		
Cc1c2c(c(O)c3c(O)c(Br)ccc13)C(=O)[C@]1(O)C(=O)C(C(N)=O)=C(O)[C@@H](N(C)C)[C@@H]1C2.Cl [9-Br-aTc, (4S,4aS,12aS)-9-bromo-4-(dimethylamino)-3,10,11,12a-tetrahydroxy-6-methyl-1,12-dioxo-1,4,4a,5,12,12a-hexahydrotetracene-2-carboxamide hydrochloride]	limited activity	some non-enzymatic degradation	potent in vitro destructase inhibitory activity		
Cc1c2c(c(O)c3c(O)ccc(Cl)c13)C(=O)[C@]1(O)C(=O)C(C(N)=O)=C(O)[C@@H](N(C)C)[C@@H]1C2 [aCTc, (4S,4aS,12aS)-7-chloro-4-(dimethylamino)-3,10,11,12a-tetrahydroxy-6-methyl-1,12-dioxo-1,4,4a,5,12,12a-hexahydrotetracene-2-carboxamide hydrochloride]				0.4 to 1.5	
CN(C)[C@@H]1C(O)=C(C(N)=O)C(=O)[C@@]2(O)C(=O)c3c(cc4c(Cl)ccc(O)c4c3O)C[C@@H]12.Cl [aDem, (4S,4aS,12aS)-7-chloro-4-(dimethylamino)-3,10,11,12a-tetrahydroxy-1,12-dioxo-1,4,4a,5,12,12a-hexahydrotetracene-2-carboxamide hydrochloride]	rescues tetracycline activity			0.4 to 1.5	IC50 (Tet(X) [4]; apparent IC50, Tet(X)-mediated degradation of tetracycline antibiotics (tetracycline, demeclocycline)): 1 to 4 µM; in vitro inhibitory activity against enzymatic degradation by Tet(50) (Tet(50) [5]): performed poorly; in vitro inhibitory activity against enzymatic degradation by Tet(50) (Tet(50) [5]; listed as 7): poor in vitro inhibitory activity; decrease in extracted mass over time (Tet(50) [6]): no measurable decrease
Cc1c2c(c(O)c3c(O)cccc13)C(=O)[C@]1(O)C(=O)C(C(N)=O)=C(O)[C@@H](N(C)C)[C@@H]1C2 [aTc, anhydrotetracycline, reference compound]	performs well				IC50 (Tet(X) [4]): 0.4 to 1.5 µM; enzymatic degradation by Tet(X) (Tet(X) [7]): substrate for Tet(X); inhibition model ([3]; Lineweaver-Burk plots, degradation of tetracycline): mixed competitive/non-competitive inhibition model
CN(C)c1cc(NC(=O)CNC(C)(C)C)c(O)c2c1C[C@H]1C[C@H]3[C@H](N(C)C)C(O)=C(C(N)=O)C(=O)[C@@]3(O)C(O)=C1C2=O [tigecycline]					resistance, increase over empty vector controls [8]: 2 fold
